Among the data in ChEMBL document CHEMBL4359823, “Switching on the activity of 1,5-diaryl-pyrrole derivatives against drug-resistant ESKAPE bacteria: Structure-activity relationships and mode of action studies” (Eur J Med Chem, 2019) are MIC values, retold here.

In brackets after ≈: the same amount, converted by molar mass.

Common to all, as to type: functional
For assay [1], the system named is Enterococcus faecalis. Description: Antibacterial activity against vancomycin resistant Enterococcus faecalis NCTC12204 measured after overnight incubation by microbroth dilution method. The essentials:
(§1)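 Microbroth dilution: DMSO stocks diluted in water, 2-fold series. Overnight TSB cultures back-diluted to OD 0.01 and mixed 1:1 with compound. Incubated overnight at 37 °C; MIC taken as lowest concentration without visible growth (<0.1 OD600). Run in duplicate; matching DMSO levels checked for effect on growth.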
In general terms: In broth dilution the organism is exposed to a series of concentrations in liquid medium.

Assay [2] deals with Enterococcus faecalis. Description: Antibacterial activity against vancomycin resistant Enterococcus faecalis NCTC12201 measured after overnight incubation by microbroth dilution method. In outline: as §1
Assay [3] deals with Klebsiella pneumoniae. In words: Antibacterial activity against Klebsiella pneumoniae M6 measured after overnight incubation by microbroth dilution method. In outline: (§2)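 Microbroth dilution MIC. Compound DMSO stocks were diluted in water as a 2-fold series. Overnight TSB cultures were back-diluted to OD 0.01 and mixed 1:1 with compound. Plates were incubated overnight at 37 °C. MIC was the lowest concentration without visible growth (<0.1 OD600), run in duplicate.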

The subject of assay [4] is Staphylococcus aureus. Description: Antibacterial activity against methicillin resistant Staphylococcus aureus NCTC13277 measured after overnight incubation by microbroth dilution method. In outline: as §1
Assay [5] concerns Pseudomonas aeruginosa. In words: Antibacterial activity against Pseudomonas aeruginosa NCTC13437 measured after overnight incubation by microbroth dilution method. In outline: as §2
Assay [6] concerns Staphylococcus aureus. Description: Antibacterial activity against methicillin sensitive Staphylococcus aureus NCTC 6571 measured after overnight incubation by microbroth dilution method. The essentials: as §1
The test system of assay [7] is Pseudomonas aeruginosa. In words: Antibacterial activity against Pseudomonas aeruginosa PAO1 measured after overnight incubation by microbroth dilution method. The essentials:
as §2

In another assay the test system is Escherichia coli. Description: Antibacterial activity against Escherichia coli NCTC12923 measured after overnight incubation by microbroth dilution method. In outline: as §2
The test system of assay [8] is Staphylococcus aureus. Description: Antibacterial activity against methicillin resistant Staphylococcus aureus NCTC13616 measured after overnight incubation by microbroth dilution method. In outline: as §1
Assay [9] relates to Enterococcus faecalis. In words: Antibacterial activity against vancomycin sensitive Enterococcus faecalis NCTC775 measured after overnight incubation by microbroth dilution method. The essentials: as §1
For assay [10], the system named is Acinetobacter baumannii. In words: Antibacterial activity against Acinetobacter baumannii AYE measured after overnight incubation by microbroth dilution method. In outline:
as §2

Assay [11] has as its system Acinetobacter baumannii. In words: Antibacterial activity against Acinetobacter baumannii ATCC 17978 measured after overnight incubation by microbroth dilution method. In outline:
as §2

Assay [12] has as its system Klebsiella pneumoniae. Description: Antibacterial activity against Klebsiella pneumoniae NCTC13368 measured after overnight incubation by microbroth dilution method. In outline:
as §2

As usually defined, the MIC is the smallest concentration in the dilution series that meets the test's criterion for growth inhibition.

Take `Cc1c(CNCC2CCCCC2)cc(-c2ccc(Cl)cc2)n1-c1ccc(Cl)cc1`: the MIC is 2 µg/mL (≈ 4.68 µM) in the assay with Enterococcus faecalis [1]; 4 µg/mL (≈ 9.36 µM) with Enterococcus faecalis [2]; > 128 µg/mL with Klebsiella pneumoniae [3]; 4 µg/mL (≈ 9.36 µM) against Staphylococcus aureus [4]; > 128 µg/mL with Pseudomonas aeruginosa [5]; 4 µg/mL (≈ 9.36 µM) in the assay on Staphylococcus aureus [6]. Further, the MIC was > 128 µg/mL in the assay with Pseudomonas aeruginosa [7]; > 128 µg/mL against Escherichia coli; 4 µg/mL (≈ 9.36 µM) in the assay on Staphylococcus aureus [8]; 2 µg/mL (≈ 4.68 µM) in the assay with Enterococcus faecalis [9]; > 128 µg/mL against Acinetobacter baumannii [10]; > 128 µg/mL with Acinetobacter baumannii [11]. Also, the MIC in the assay on Klebsiella pneumoniae [12] was > 128 µg/mL.
As for `Cc1cc(CNCc2ccccc2)c(C)n1-c1ccc(Cl)cc1`, the MIC was 128 µg/mL (≈ 394 µM) in the assay on Enterococcus faecalis [1]; > 128 µg/mL with Enterococcus faecalis [2]; > 128 µg/mL in the assay with Staphylococcus aureus [4]; > 128 µg/mL with Staphylococcus aureus [6]; > 128 µg/mL against Staphylococcus aureus [8]; > 128 µg/mL against Enterococcus faecalis [9].
Turning to `Cc1c(CNC2CCCCC2)cc(-c2ccc(Cl)cc2)n1-c1ccc([N+](=O)[O-])cc1`, the MIC is 4 µg/mL (≈ 9.44 µM) against Enterococcus faecalis [1]; 8 µg/mL (≈ 18.9 µM) against Enterococcus faecalis [2]; > 128 µg/mL against Klebsiella pneumoniae [3]; 16 µg/mL (≈ 37.7 µM) against Staphylococcus aureus [4]; > 128 µg/mL in the assay on Pseudomonas aeruginosa [5]; 8 µg/mL (≈ 18.9 µM) in the assay with Staphylococcus aureus [6]. Besides, the MIC with Pseudomonas aeruginosa [7] is > 128 µg/mL; with Escherichia coli it was > 128 µg/mL; in the assay on Staphylococcus aureus [8], 16 µg/mL (≈ 37.7 µM); in the assay with Enterococcus faecalis [9] it was 8 µg/mL (≈ 18.9 µM); against Acinetobacter baumannii [10], 128 µg/mL (≈ 302 µM); in the assay on Acinetobacter baumannii [11], 128 µg/mL (≈ 302 µM). Besides, the MIC against Klebsiella pneumoniae [12] is > 128 µg/mL.
As for `Cc1cc(CNCCCCCCCCNC(=N)N)c(C)n1-c1ccc(Cl)cc1`, the MIC with Enterococcus faecalis [1] was 4 to 8 µg/mL (≈ 9.9 to 19.8 µM); against Enterococcus faecalis [2], 16 µg/mL (≈ 39.6 µM); with Klebsiella pneumoniae [3], 128 µg/mL (≈ 317 µM); in the assay with Staphylococcus aureus [4] it was 8 µg/mL (≈ 19.8 µM); against Pseudomonas aeruginosa [5], 64 µg/mL (≈ 158 µM); in the assay with Staphylococcus aureus [6] it was 4 µg/mL (≈ 9.9 µM). Further, the MIC with Pseudomonas aeruginosa [7] was > 128 µg/mL; in the assay on Escherichia coli it was 16 µg/mL (≈ 39.6 µM); in the assay on Staphylococcus aureus [8], 8 µg/mL (≈ 19.8 µM); in the assay with Enterococcus faecalis [9] it was 8 to 16 µg/mL (≈ 19.8 to 39.6 µM); in the assay with Acinetobacter baumannii [10], 64 µg/mL (≈ 158 µM); in the assay with Acinetobacter baumannii [11], 16 µg/mL (≈ 39.6 µM). Moreover, the MIC in the assay on Klebsiella pneumoniae [12] is > 128 µg/mL.
In the case of `Cc1c(CNC(C)c2ccccc2)cc(-c2ccc(Cl)cc2)n1-c1ccc(Cl)cc1` (stereo unspecified), the MIC against Enterococcus faecalis [1] was 2 µg/mL (≈ 4.59 µM); in the assay with Enterococcus faecalis [2] it was 2 to 4 µg/mL (≈ 4.59 to 9.19 µM); in the assay with Klebsiella pneumoniae [3] it was > 128 µg/mL; with Staphylococcus aureus [4], 4 µg/mL (≈ 9.19 µM); against Pseudomonas aeruginosa [5] it was > 128 µg/mL; against Staphylococcus aureus [6], 4 µg/mL (≈ 9.19 µM). The minimum inhibitory concentration (MIC) against Pseudomonas aeruginosa [7] is > 128 µg/mL; in the assay on Escherichia coli, 16 to 128 µg/mL (≈ 36.7 to 294 µM); with Staphylococcus aureus [8] it was 4 µg/mL (≈ 9.19 µM); in the assay on Enterococcus faecalis [9], 2 to 4 µg/mL (≈ 4.59 to 9.19 µM); against Acinetobacter baumannii [10], > 128 µg/mL; against Acinetobacter baumannii [11] it was > 128 µg/mL. Moreover, in the assay with Klebsiella pneumoniae [12], the MIC was > 128 µg/mL.
Take `Cc1c(CNC2CCC(N)CC2)cc(-c2ccc(Cl)cc2)n1-c1ccc(Cl)cc1` (stereo unspecified): the MIC with Enterococcus faecalis [1] was found to be 4 µg/mL (≈ 9.34 µM); in the assay with Enterococcus faecalis [2] it was 8 µg/mL (≈ 18.7 µM); with Klebsiella pneumoniae [3] it was 16 µg/mL (≈ 37.3 µM); against Staphylococcus aureus [4] it was 8 µg/mL (≈ 18.7 µM); against Pseudomonas aeruginosa [5], 32 µg/mL (≈ 74.7 µM); against Staphylococcus aureus [6], 8 µg/mL (≈ 18.7 µM). For the same molecule, the MIC worked out at 32 µg/mL (≈ 74.7 µM) with Pseudomonas aeruginosa [7]; 8 µg/mL (≈ 18.7 µM) against Escherichia coli; 8 µg/mL (≈ 18.7 µM) in the assay with Staphylococcus aureus [8]; 8 µg/mL (≈ 18.7 µM) in the assay on Enterococcus faecalis [9]; 32 µg/mL (≈ 74.7 µM) in the assay on Acinetobacter baumannii [10]; 16 µg/mL (≈ 37.3 µM) in the assay on Acinetobacter baumannii [11]. The same molecule returned an MIC in the assay with Klebsiella pneumoniae [12] of 32 µg/mL (≈ 74.7 µM).
`Cc1c(CNC2CCCCC2)cc(-c2ccc(Cl)cc2)n1-c1ccc(F)cc1`: the MIC is 4 µg/mL (≈ 10.1 µM) against Enterococcus faecalis [1]; 4 µg/mL (≈ 10.1 µM) in the assay with Enterococcus faecalis [2]; > 128 µg/mL against Klebsiella pneumoniae [3]; 8 µg/mL (≈ 20.2 µM) against Staphylococcus aureus [4]; > 128 µg/mL with Pseudomonas aeruginosa [5]; 8 µg/mL (≈ 20.2 µM) against Staphylococcus aureus [6]. Besides, the MIC against Pseudomonas aeruginosa [7] is > 128 µg/mL; in the assay with Escherichia coli it was > 128 µg/mL; against Staphylococcus aureus [8], 8 µg/mL (≈ 20.2 µM); in the assay with Enterococcus faecalis [9], 4 µg/mL (≈ 10.1 µM); in the assay with Acinetobacter baumannii [10] it was 128 µg/mL (≈ 322 µM); in the assay with Acinetobacter baumannii [11], 64 µg/mL (≈ 161 µM). Also, the MIC in the assay on Klebsiella pneumoniae [12] is > 128 µg/mL.
With `Cc1cc(CNC2CCCCC2)c(C)n1-c1ccc(Cl)cc1`, the MIC with Enterococcus faecalis [1] was 16 µg/mL (≈ 50.5 µM); in the assay with Enterococcus faecalis [2], 32 µg/mL (≈ 101 µM); against Klebsiella pneumoniae [3], > 64 µg/mL; in the assay with Staphylococcus aureus [4], 64 µg/mL (≈ 202 µM); against Pseudomonas aeruginosa [5], > 64 µg/mL; against Staphylococcus aureus [6] it was 64 µg/mL (≈ 202 µM). For the same molecule, the MIC is > 64 µg/mL against Pseudomonas aeruginosa [7]; 64 µg/mL (≈ 202 µM) with Staphylococcus aureus [8]; 32 µg/mL (≈ 101 µM) in the assay on Enterococcus faecalis [9]; > 64 µg/mL in the assay with Acinetobacter baumannii [10]; > 64 µg/mL in the assay with Acinetobacter baumannii [11]; > 64 µg/mL against Klebsiella pneumoniae [12].
